Assay results published in ChEMBL document CHEMBL4017520, “Discovery, Structure-Activity Relationship, and Antiparkinsonian Effect of a Potent and Brain-Penetrant Chemical Series of Positive Allosteric Modulators of Metabotropic Glutamate Receptor 4” (J Med Chem, 2017).
Each block holds one molecule with its values, some of them ahead of it. The source made the active and inactive calls. The rule behind the calls is not given here.

Columns and labels:
[1] = molecular target: Metabotropic glutamate receptor 2 (Homo sapiens) (UniProt Q14416); experiment: Activity at human mGlu2 receptor expressed in HEK293 cells co-expressing Gi/Gq assessed as effect on intracellular calcium level up to 10 uM after 10 mins by Fluo4-AM dye based fluorescence assay; type: functional, cell-based
Metabotropic glutamate receptor 2 (Homo sapiens), sequence (Q14416 19-872 limits assumed): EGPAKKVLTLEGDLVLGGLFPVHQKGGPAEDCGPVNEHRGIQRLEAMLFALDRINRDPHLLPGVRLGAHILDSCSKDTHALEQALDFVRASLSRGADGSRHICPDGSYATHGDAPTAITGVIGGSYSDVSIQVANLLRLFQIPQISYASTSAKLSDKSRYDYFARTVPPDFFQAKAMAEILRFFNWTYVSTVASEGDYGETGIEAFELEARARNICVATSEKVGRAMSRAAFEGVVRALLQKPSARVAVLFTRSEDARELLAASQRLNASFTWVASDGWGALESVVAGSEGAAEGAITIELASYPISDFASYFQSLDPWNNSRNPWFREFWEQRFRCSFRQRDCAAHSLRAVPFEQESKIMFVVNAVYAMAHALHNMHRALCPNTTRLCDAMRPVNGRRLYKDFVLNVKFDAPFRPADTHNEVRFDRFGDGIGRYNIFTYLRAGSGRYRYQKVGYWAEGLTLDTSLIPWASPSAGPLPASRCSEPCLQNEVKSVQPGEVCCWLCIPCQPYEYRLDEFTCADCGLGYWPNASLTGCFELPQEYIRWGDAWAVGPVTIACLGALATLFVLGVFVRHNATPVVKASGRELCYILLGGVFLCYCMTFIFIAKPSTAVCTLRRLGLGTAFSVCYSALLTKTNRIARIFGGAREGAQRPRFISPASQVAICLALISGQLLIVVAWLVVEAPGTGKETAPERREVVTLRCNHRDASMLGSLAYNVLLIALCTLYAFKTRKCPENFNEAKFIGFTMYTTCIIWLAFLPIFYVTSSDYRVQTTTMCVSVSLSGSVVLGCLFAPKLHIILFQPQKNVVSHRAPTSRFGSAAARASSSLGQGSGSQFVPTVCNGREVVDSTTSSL
Method in brief: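 HEK-293 cells transiently expressing the human mGluR with a promiscuous or chimeric G protein were serum-starved 3 h and loaded 1.5 h with 1 μM Fluo4-AM. Compound alone was added in assay buffer, and calcium fluorescence (ex 485/em 525) was recorded for 10 min as agonist readout.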

[2] = molecular target: D(2) dopamine receptor (Homo sapiens) (UniProt P14416); experiment: Antagonist activity at D2L receptor (unknown origin) at 10 uM
D(2) dopamine receptor (Homo sapiens), sequence (P14416 whole entry): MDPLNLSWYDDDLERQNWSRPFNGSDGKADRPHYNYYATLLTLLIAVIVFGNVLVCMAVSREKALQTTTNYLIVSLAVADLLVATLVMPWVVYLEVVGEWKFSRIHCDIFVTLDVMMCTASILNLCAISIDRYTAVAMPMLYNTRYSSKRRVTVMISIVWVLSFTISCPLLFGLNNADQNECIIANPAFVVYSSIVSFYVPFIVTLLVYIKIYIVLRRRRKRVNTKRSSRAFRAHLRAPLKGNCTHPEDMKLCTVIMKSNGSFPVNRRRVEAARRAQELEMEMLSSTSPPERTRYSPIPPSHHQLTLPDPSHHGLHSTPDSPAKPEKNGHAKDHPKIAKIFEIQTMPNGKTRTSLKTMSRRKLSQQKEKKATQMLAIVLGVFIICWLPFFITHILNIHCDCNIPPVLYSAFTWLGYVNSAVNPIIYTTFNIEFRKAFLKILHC

[3] = molecular target: Metabotropic glutamate receptor 3 (Homo sapiens) (UniProt Q14832); experiment: Activity at human mGlu3 receptor expressed in HEK293 cells co-expressing Gi/Gq assessed as effect on EC20/EC80 glutamate-induced intracellular calcium level up to 10 uM preincubated for 10 mins followed by glutamate addition measured for 3 mins by Fluo4-AM dye based fluorescence assay; type: functional, cell-based
Metabotropic glutamate receptor 3 (Homo sapiens), sequence (Q14832 23-879 limits assumed): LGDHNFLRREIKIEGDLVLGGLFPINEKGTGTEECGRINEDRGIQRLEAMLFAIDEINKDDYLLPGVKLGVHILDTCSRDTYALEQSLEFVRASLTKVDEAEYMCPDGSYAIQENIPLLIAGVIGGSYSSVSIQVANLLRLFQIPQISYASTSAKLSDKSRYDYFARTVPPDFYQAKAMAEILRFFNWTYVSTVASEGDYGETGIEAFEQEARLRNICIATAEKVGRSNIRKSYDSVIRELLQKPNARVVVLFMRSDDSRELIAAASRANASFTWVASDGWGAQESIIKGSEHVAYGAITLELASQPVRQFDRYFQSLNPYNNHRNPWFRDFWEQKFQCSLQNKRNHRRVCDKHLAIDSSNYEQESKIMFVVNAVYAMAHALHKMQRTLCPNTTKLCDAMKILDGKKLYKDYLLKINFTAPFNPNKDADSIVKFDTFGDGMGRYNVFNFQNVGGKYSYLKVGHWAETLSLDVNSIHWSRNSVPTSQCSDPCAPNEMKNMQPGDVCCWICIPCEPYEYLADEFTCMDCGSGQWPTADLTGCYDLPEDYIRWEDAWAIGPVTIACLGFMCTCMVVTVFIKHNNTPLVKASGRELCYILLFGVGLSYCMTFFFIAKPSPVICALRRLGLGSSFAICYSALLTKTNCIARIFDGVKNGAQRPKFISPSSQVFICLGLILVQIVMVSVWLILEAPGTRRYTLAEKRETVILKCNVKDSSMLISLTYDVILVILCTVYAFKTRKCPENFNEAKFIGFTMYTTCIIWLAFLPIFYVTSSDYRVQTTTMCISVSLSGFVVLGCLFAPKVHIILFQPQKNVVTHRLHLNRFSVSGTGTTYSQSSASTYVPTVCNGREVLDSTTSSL
Method in brief: (§1)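 HEK-293 cells were electroporated with the human mGluR plus a promiscuous or chimeric G protein and cultured 24 h, then serum-starved 3 h. Cells were loaded 1.5 h with 1 μM Fluo4-AM in HBSS/HEPES buffer with probenecid and 0.1% BSA. Compound was added for 10 min, then glutamate at EC20 (PAM) or EC80 (NAM), and fluorescence (ex 485/em 525) was read for 3 min.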

[4] = molecular target: D(2) dopamine receptor (Homo sapiens) (UniProt P14416); experiment: Positive allosteric modulation of D2L receptor (unknown origin) at 10 uM
[5] = molecular target: Metabotropic glutamate receptor 1 (Homo sapiens) (UniProt Q13255); experiment: Activity at human mGlu1 receptor expressed in HEK293 cells co-expressing Gi/Gq assessed as effect on EC20/EC80 glutamate-induced intracellular calcium level up to 10 uM preincubated for 10 mins followed by glutamate addition measured for 3 mins by Fluo4-AM dye based fluorescence assay; type: functional, cell-based; method in brief: as §1
[6] = molecular target: Metabotropic glutamate receptor 5 (Homo sapiens) (UniProt P41594); experiment: Activity at human mGlu5 receptor expressed in HEK293 cells co-expressing Gi/Gq assessed as effect on EC20/EC80 glutamate-induced intracellular calcium level up to 10 uM preincubated for 10 mins followed by glutamate addition measured for 3 mins by Fluo4-AM dye based fluorescence assay; type: functional, cell-based; method in brief: as §1
Metabotropic glutamate receptor 5 (Homo sapiens), sequence (P41594 21-1212 limits assumed): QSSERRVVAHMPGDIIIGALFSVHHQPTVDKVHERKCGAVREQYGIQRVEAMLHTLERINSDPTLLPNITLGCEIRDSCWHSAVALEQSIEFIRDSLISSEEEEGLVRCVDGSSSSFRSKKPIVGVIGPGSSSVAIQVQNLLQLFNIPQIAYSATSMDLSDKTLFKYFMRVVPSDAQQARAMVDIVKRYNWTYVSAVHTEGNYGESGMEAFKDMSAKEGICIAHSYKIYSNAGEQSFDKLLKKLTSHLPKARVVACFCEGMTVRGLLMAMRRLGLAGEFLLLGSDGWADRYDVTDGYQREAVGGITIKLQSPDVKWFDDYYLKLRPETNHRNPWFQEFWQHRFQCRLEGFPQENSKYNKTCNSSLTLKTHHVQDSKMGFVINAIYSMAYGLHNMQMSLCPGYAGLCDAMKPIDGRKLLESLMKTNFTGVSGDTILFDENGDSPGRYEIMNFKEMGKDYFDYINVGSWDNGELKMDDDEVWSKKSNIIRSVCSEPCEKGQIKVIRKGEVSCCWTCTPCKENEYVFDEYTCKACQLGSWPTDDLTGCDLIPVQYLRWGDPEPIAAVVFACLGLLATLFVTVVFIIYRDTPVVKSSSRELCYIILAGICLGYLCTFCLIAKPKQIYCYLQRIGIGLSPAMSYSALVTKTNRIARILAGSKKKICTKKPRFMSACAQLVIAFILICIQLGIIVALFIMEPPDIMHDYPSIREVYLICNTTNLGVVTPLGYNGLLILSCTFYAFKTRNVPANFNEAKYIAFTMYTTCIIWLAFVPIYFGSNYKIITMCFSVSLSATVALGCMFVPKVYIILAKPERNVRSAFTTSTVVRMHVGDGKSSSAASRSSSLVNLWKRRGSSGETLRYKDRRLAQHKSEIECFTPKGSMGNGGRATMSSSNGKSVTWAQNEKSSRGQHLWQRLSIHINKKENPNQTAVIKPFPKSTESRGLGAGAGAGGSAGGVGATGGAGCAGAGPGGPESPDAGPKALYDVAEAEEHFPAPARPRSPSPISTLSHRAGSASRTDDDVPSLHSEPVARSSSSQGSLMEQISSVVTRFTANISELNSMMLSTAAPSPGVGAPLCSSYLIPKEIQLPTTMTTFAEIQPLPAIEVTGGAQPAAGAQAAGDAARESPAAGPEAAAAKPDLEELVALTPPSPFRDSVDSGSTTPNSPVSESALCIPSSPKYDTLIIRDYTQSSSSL

[7] = species: Rattus norvegicus; experiment: Activity at NMDA glutamate receptor in rat cerebral cortex at 10 uM
Method in brief: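 Inhibition of orthosteric ligand binding to NMDA, AMPA and kainate receptors on rat cerebral cortex membranes, tested up to 10 μM.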

[8] = tested on: Rattus norvegicus; experiment: Protection against 6-OHDA induced parkinsonian motor deficit in Sprague-Dawley rat assessed as increase in rearing time at 30 mg/kg, ip after 28 days post surgery; type: functional, organism-based
Method in brief: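 Adult male Sprague−Dawley rats with bilateral 6-OHDA striatal lesions given compound 30 mg/kg ip or vehicle at T0; spontaneous locomotor activity (active time, slow activity, rearing) counted in 5-min bins versus pre-surgery vehicle; n = 10.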

[9] = Drug uptake in Sprague-Dawley rat brain at 10 mg/kg, po after 60 mins post dose administered as single dose by LC-MS/MS analysis; type: ADME, organism-based; conditions: read-out: Drug uptake
Method in brief: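 Rats given a single oral dose of 10 mg/kg. Brain concentrations were measured at 30, 60 and 90 min postdose, and brain AUC0–inf was determined. Values are the mean of three rats. Lower limit of quantification was 1 ng/mL.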

[10] = Cmax in Sprague-Dawley rat plasma at 30 mg/kg, ip administered as single dose by LC-MS/MS analysis; type: ADME, organism-based; parameters: dose 30 mg/kg, route intraperitoneal
Method in brief: (§2)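 Rats dosed ip at 10 or 30 mg/kg. Plasma Cmax, Tmax, half-life and AUC0–inf were determined. Brain concentration was measured 30 min postdose, and brain/plasma ratio was taken at 30 min. Values are the mean (±SEM) of 3 rats.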

[11] = Plasma concentration in Sprague-Dawley rat at 30 mg/kg, ip after 30 mins; type: ADME, organism-based
Method in brief: (§3)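 Rats dosed 30 mg/kg ip; plasma sampled over time, brain measured at 30 and 60 min; brain/plasma ratio averaged over 30 and 60 min.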

[12] = Drug uptake in Sprague-Dawley rat brain at 30 mg/kg, ip after 60 mins; type: ADME, organism-based; conditions: read-out: Drug uptake
[13] = Protein binding in Sprague-Dawley rat brain at 10 uM by rapid equilibrium dialysis; type: ADME, tissue-based; conditions: read-out: PB (converted)
[14] = Drug uptake in Sprague-Dawley rat brain at 30 mg/kg, ip after 30 mins post dose administered as single dose by LC-MS/MS analysis; type: ADME, organism-based; conditions: read-out: Drug uptake; method in brief: as §2
[15] = tested on: Mus musculus; experiment: Volume of distribution in C57BL/6 mouse at 2 mg/kg, iv administered as single dose by LC-MS/MS analysis; type: ADME, organism-based; conditions: in vivo
Method in brief: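 Single intravenous dose: rats 1 mg/kg, mice 2 mg/kg. Plasma concentration–time data yielded Cmax, t1/2, AUC0−∞, plasma clearance and volume of distribution. Values are mean ±SEM of 3 animals.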

[16] = Ratio of drug uptake in Sprague-Dawley rat brain to plasma at 30 mg/kg, ip after 30 to 60 mins; type: ADME, organism-based; conditions: read-out: BPR; method in brief: as §3
[17] = Tmax in C57BL/6 mouse plasma at 10 mg/kg, po administered as single dose by LC-MS/MS analysis; type: ADME, organism-based
Method in brief: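 Single-dose plasma PK after ip (10 or 30 mg/kg) or oral (10 mg/kg) dosing in rats, and oral 10 mg/kg dosing in mice. […] Values are mean ±SEM of 3 rats or 2 mice.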

[18] = AUC (0 to infinity) in Sprague-Dawley rat at 1 mg/kg, iv administered as single dose by LC-MS/MS analysis; type: ADME, organism-based; parameters: dose 1 mg/kg, route intravenous, time infinity; conditions: in vivo
[19] = Ratio of drug level in C57BL/6 mouse brain to plasma at 2 mg/kg, iv administered as single dose measured after 30 mins by LC-MS/MS analysis; type: ADME, organism-based; conditions: read-out: BPR
Method in brief: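 Single iv dose, 1 mg/kg in rat or 2 mg/kg in mouse; plasma PK parameters derived; brain/plasma ratio taken at 1 h postdose (rat) or 30 min postdose (mouse). Mean of 3 rats; 2 mice for mouse Cmax and brain/plasma.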

[20] = AUC (0 to infinity) in Sprague-Dawley rat plasma at 30 mg/kg, ip administered as single dose by LC-MS/MS analysis; type: ADME, organism-based; parameters: dose 30 mg/kg, time infinity, route intraperitoneal; method in brief: as §2
[21] = Ratio of drug uptake in Sprague-Dawley rat brain at 10 mg/kg, ip to EC50 for rat mGlu4 receptor expressed in HEK293 cells
Method in brief: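 Rats received a single ip or oral dose. Brain concentration was measured 30 min postdose, mean of 3 rats, and divided by the EC50 measured in cell lines overexpressing rat mGluR4.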

[22] = Cmax in C57BL/6 mouse at 2 mg/kg, iv administered as single dose by LC-MS/MS analysis; type: ADME, organism-based; parameters: dose 2 mg/kg, route intravenous; conditions: in vivo
[23] = molecular target: Metabotropic glutamate receptor 4 (Homo sapiens, UniProt Q14833); experiment: Positive allosteric modulation of recombinant human mGlu4 receptor expressed in HEK293 cells co-expressing chimeric G protein assessed as increase in EC20 glutamate-induced […]; type: functional, cell-based
Metabotropic glutamate receptor 4, sequence (Q14833 whole entry): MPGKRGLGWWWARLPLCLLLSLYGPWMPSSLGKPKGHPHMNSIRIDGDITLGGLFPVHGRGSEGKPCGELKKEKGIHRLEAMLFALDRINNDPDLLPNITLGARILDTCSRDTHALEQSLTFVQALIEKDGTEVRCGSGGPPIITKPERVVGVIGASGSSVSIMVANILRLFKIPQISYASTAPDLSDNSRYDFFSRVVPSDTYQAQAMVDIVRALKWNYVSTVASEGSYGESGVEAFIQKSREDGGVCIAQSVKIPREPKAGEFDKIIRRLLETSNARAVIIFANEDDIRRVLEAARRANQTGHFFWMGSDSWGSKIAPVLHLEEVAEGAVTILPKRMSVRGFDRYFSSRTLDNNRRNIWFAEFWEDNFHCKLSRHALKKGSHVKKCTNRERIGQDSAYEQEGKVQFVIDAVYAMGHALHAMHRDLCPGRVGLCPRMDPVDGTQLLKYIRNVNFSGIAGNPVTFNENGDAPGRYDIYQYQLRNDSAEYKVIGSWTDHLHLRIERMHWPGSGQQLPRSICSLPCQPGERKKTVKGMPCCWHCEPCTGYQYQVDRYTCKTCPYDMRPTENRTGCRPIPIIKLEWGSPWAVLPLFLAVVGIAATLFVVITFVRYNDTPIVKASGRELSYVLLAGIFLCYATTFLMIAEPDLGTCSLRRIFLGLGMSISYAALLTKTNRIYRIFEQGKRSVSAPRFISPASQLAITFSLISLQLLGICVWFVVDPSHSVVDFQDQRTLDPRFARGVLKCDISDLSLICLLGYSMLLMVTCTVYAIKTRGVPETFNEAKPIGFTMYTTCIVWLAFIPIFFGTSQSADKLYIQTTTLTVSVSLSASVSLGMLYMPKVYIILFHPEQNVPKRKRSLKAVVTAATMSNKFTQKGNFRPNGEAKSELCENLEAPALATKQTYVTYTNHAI

Activity [1]: inactive | Activity [2]: inactive | Activity [3]: inactive | Activity [4]: inactive | Activity [5]: inactive | Activity [6]: inactive | Activity [7]: inactive
Compound: O/N=c1\cc(-c2cc3cccn3cn2)oc2ccc(OCCN3CCOCC3)cc12 [listing 1 of 2 here]
Activity [8]: Active

concentration at 1 h [9]: 262 ng/g | Cmax [10]: 9320 ng/mL | concentration at 0.5 h [11]: 7400 ng/mL | concentration at 1 h [12]: 12000 ng/g | fraction unbound at 10 µM [13]: 0.0076 | concentration at 0.5 h [14]: 22800 ng/g | Vd [15]: 6 L/kg | Kp [16]: 3.25 | Tmax [17]: 30 min | AUC(0-inf) [18]: 166 ng·h/mL | Kp at 0.5 h [19]: 3.6 | AUC(0-inf) [20]: 11300 ng·h/mL | Cmax [22]: 753 ng/mL | EC50 [23]: 70 nM
Compound: O/N=c1\cc(-c2cc3cccn3cn2)oc2ccc(OCCN3CCOCC3)cc12 [listing 2 of 2 here]
Ratio [21]: 3.6
